Source: ChEMBL document CHEMBL1150325, “Synthesis of methyl 5-S-alkyl-5-thio-D-arabinofuranosides and evaluation of their antimycobacterial activity” (2008)
≈ marks a conversion by molar mass, not a printed value. Calls of active or inactive are those of the source. The calls are words filed in the database; no cut-off is given here.

Experiments:
[1] = target: Diacylglycerol acyltransferase/mycolyltransferase Ag85C (Mycobacterium tuberculosis) (UniProt P9WQN9); test: Inhibition of mycolyltransferase activity of Mycobacterium tuberculosis antigen 85C by UV-visible absorption spectroscopy
How it was run: (§1)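 Purified ag85C (M. tuberculosis) in 10 mM Tris–HCl pH 7.5, 2 mM EDTA, 1 mM DTT, added to start the reaction. The mix holds sodium phosphate buffer, β-glucosidase, dextrose and the glucose-based p-nitrophenyl substrate analogue (stock 0.1–2.5 mM, in 10% v/v DMSO); test compound is added in DMSO. The coupled release of p-nitrophenolate is read at 405 nm every 20 s for 1 h, and activity is compared by the slopes.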

Bacillus subtilis = test: Antibacterial activity against Bacillus subtilis ATCC 6633 after 36 hrs visualized by MTT staining by broth macrodilution assay; type: functional; conditions: ATCC 6633, 36 h
How it was run: (§2)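 Broth macrodilution adapted from NCCLS. E. coli and B. subtilis grown in Mueller-Hinton broth; M. smegmatis in Middlebrook 7H9 with 0.2% glycerol and ADC enrichment. Inocula were set to a 0.5 McFarland standard, giving a final density of 5.0 · 10⁵ cfu/mL. Incubated at 37 °C for 36 h and the MIC recorded.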

[2] = system: Mycolicibacterium smegmatis; test: Antibacterial activity against Mycobacterium smegmatis ATCC 14468 assessed as inhibition zone diameter at 20 mg/mL after 24 hrs by Kirby-Bauer disk diffusion assay; type: functional; conditions: for zone of inhibition at 20000 µg/mL: ATCC 14468, 24 h, read-out: IZ
How it was run: (§3)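 Disk diffusion adapted from NCCLS. M. smegmatis was pre-grown about 24 h in 7H9 with 0.2% glycerol and ADC at 37.5 °C and 160 rpm, to OD₆₀₀ 0.27. It was swabbed onto Lennox or 7H10 agar with 0.5% glycerol and OADC. DMSO solutions (20 or 10 mg/mL) or control went onto 6 mm paper disks. Plates were incubated at 37 °C for 24 h, rechecked at day 6, and zone diameters measured in mm by ruler.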

Escherichia coli = test: Antibacterial activity against Escherichia coli ATCC 23722 after 36 hrs visualized by MTT staining by broth macrodilution assay; type: functional; conditions: ATCC 23722, 36 h; how it was run: as §2
[3] = system: Mycolicibacterium smegmatis; test: Antibacterial activity against Mycobacterium smegmatis ATCC 14468 assessed as inhibition zone diameter at 10 mg/mL after 24 hrs by Kirby-Bauer disk diffusion assay; type: functional; conditions: for zone of inhibition at 10000 µg/mL: ATCC 14468, 24 h, read-out: IZ; how it was run: as §3
[4] = system: Mycolicibacterium smegmatis; test: Antibacterial activity against Mycobacterium smegmatis ATCC 14468 after 36 hrs visualized by MTT staining by broth macrodilution assay; type: functional; conditions: ATCC 14468, 36 h; how it was run: as §2
[5] = target: Diacylglycerol acyltransferase/mycolyltransferase Ag85C (Mycobacterium tuberculosis) (UniProt P9WQN9); test: Inhibition of mycolyltransferase activity of Mycobacterium tuberculosis antigen 85C at 1 to 20 mM by UV-visible absorption spectroscopy; how it was run: as §1

Sequence of Diacylglycerol acyltransferase/mycolyltransferase Ag85C (Mycobacterium tuberculosis) (P9WQN9 whole entry): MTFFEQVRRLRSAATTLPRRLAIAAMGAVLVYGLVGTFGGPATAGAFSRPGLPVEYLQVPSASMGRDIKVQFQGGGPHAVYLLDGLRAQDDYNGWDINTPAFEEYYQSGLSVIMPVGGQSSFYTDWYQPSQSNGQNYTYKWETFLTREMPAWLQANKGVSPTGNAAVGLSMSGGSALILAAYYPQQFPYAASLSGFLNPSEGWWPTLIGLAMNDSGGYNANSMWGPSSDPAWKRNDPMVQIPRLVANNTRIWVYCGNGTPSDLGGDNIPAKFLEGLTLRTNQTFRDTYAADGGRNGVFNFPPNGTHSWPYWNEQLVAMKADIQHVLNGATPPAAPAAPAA

Row | SMILES | Activity [1] | MIC (Bacillus subtilis) [µg/mL] | zone of inhibition at 20000 µg/mL [2] [mm] | MIC (Escherichia coli) [µg/mL] | zone of inhibition at 10000 µg/mL [3] [mm] | MIC [4] [µg/mL] | Activity [2] | Activity [3] | Activity [5]
1 | CCCCCCCCSC[C@H]1O[C@@H](OC)[C@@H](O)[C@@H]1O | Active | 512 (≈ 1.75 mM) | 13.5 | > 1020 | 7.5 | 512 (≈ 1.75 mM) |  |  | 
2 | NNC(=O)c1ccncc1 [ISONIAZID] |  |  |  |  |  | 2 (≈ 0.0146 mM) |  |  | 
3 | CCCCSC[C@H]1O[C@H](OC)[C@@H](O)[C@@H]1O |  | > 1020 |  | > 1020 |  | > 1020 | inactive | inactive | 
4 | CCCCSC[C@H]1O[C@@H](OC)[C@@H](O)[C@@H]1O |  | > 1020 |  | > 1020 |  | > 1020 | inactive | inactive | inactive
5 | CCCCCCCCSC[C@H]1O[C@H](OC)[C@@H](O)[C@@H]1O | Active | 128 (≈ 0.438 mM) | 17.5 | > 1020 | 14.5 | 256 (≈ 0.875 mM) |  |  | 
6 | CCCCCCSC[C@H]1O[C@@H](OC)[C@@H](O)[C@@H]1O | Active | > 1020 |  | > 1020 |  | 1020 (≈ 3.87 mM) | inactive | inactive | 
7 | CCCCCCSC[C@H]1O[C@H](OC)[C@@H](O)[C@@H]1O | Active | > 1020 |  | > 1020 |  | 1020 (≈ 3.87 mM) | inactive | inactive | 
